Source: ChEMBL document CHEMBL1811907, “Chemical and biological evaluation of dipeptidyl boronic acid proteasome inhibitors for use in prodrugs and pro-soft drugs targeting solid tumors” (J Med Chem, 2011)

Legend:
[1] = organism: Mus musculus; assay: Inhibition of proteasome in mouse tumor cells relative to inhibition in blood cells; type: subcellular; details: concentration not given here
[2] = Inhibition of chymotrypsin-like activity of 20S proteasome using suc-LLVY-AMC as substrate preincubated for 10 mins before substrate addition at pH 2.0 by fluorescence assay
In short: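 Inhibitor from 0.1 M ethanol stock diluted into pH 2.0 buffer (0.148 M HCl, 0.052 M KCl) and equilibrated overnight at room temperature (24 h per text). 20S proteasome SDS-activated, preincubated 10 min with inhibitor; Suc-LLVY-AMC added; fluorescence (ex 360/em 460 nm) read after 30 min. Assay-well pH checked. Quadruplicates; variable-slope sigmoidal fit.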

[3] = Inhibition of chymotrypsin-like activity of 20S proteasome using suc-LLVY-AMC as substrate preincubated for 10 mins before substrate addition at pH 7.6 by fluorescence assay
In short: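 Inhibitor from 0.1 M ethanol stock diluted into pH 7.6 buffer (25 mM HEPES, 0.5 mM EDTA) and equilibrated overnight at room temperature (24 h per text). SDS-activated 20S proteasome preincubated 10 min with inhibitor before Suc-LLVY-AMC; fluorescence ex 360/em 460 nm after 30 min. Quadruplicates; variable-slope sigmoidal fit.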

[4] = Inhibition of intracellular chymotrypsin-like activity of 20S proteasome in human HEK293 cells after 24 hrs by fluorescence plate reader; type: cell-based; details: HEK293, 24 h
In short: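 HEK 293 ZsGreen proteasome-sensor cells (stable ZsGreen–ornithine decarboxylase degron fusion, G418 maintenance) seeded 3.2 × 10⁴ per well, grown 24 h. Then 24 h with inhibitor at 37 °C, 5% CO₂. Cells lysed in HEPES/EDTA/5% Triton buffer for 1 h; fluorescence ex 485/em 535 nm. Quadruplicates; variable-slope sigmoidal fit.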

[5] = system: HEK293; assay: Ratio of IC50 for intracellular chymotrypsin-like activity of 20S proteasome in human HEK293 cells to IC50 for in vitro chymotrypsin-like activity of 20S proteasome; type: cell-based
[6] = Cytotoxicity against human HEK293 cells after 24 hrs by MTT assay; type: cell-based
In short: (§1)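 Cells seeded at 3.2 × 10⁴ per well, grown 24 h at 37 °C, 5% CO₂, then exposed to inhibitor dilutions 24 h. Inhibitor from 0.1 M ethanol stock, pre-equilibrated overnight in pH 2.0 or pH 7.6 buffer. MTT (5 mg/mL) added for 3 h; formazan dissolved overnight in acidic Triton/isopropanol; A570 read. Quadruplicates; variable-slope sigmoidal fit.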

[7] = Cytotoxicity against human FSCLL cells after 24 hrs by MTT assay; type: cell-based; in short: as §1
[8] = Ratio of CC50 for human follicular small-cell lymphocytic leukemia cells to IC50 for chymotrypsin-like activity of 20S proteasome at pH 2.0
[9] = Ratio of CC50 for human follicular small-cell lymphocytic leukemia cells to IC50 for intracellular chymotrypsin-like activity of 20S proteasome in human HEK293 cells

CC(C)C[C@H](NC(=O)[C@H](Cc1ccccc1)NC(=O)c1cnccn1)B(O)O [BORTEZOMIB]
inhibition [1]: 44.8%
IC50 [2]: 10 nM
IC50 [3]: 14 nM
IC50 [4]: 27 nM
Ratio IC50 [5]: 2.7
CC50 at 24 h [6]: 347 nM
CC50 at 24 h [7]: 4 nM
Ratio CC50/IC50 [8]: 0.4
Ratio CC50/IC50 [9]: 0.16
